Experimental data taken from ChEMBL document CHEMBL1811800, “The discovery of long-acting saligenin β₂ adrenergic receptor agonists incorporating hydantoin or uracil rings” (Bioorg Med Chem, 2011).

Experiments:
[1] = target: Beta-3 adrenergic receptor (Homo sapiens, UniProt P13945); test: Agonist activity at human adrenergic beta3 receptor expressed in CHO cells assessed as cAMP accumulation; assay type: functional, cell-based
[2] = target: Beta-1 adrenergic receptor (Homo sapiens, UniProt P08588); test: Agonist activity at human adrenergic beta1 receptor expressed in CHO cells assessed as cAMP accumulation; assay type: functional, cell-based
[3] = target: Beta-2 adrenergic receptor (Homo sapiens, UniProt P07550); test: Agonist activity at human adrenergic beta2 receptor expressed in CHO cells assessed as cAMP accumulation; assay type: functional, cell-based
Cavia porcellus [4] = test: Bronchodilatory activity against histamine-induced bronchospasm in guinea pig administered via nebulizer; assay type: functional
Method in brief: (§1)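 Guinea pigs; agonist given as nebulised solution in dimethyl acetamide-saline vehicle at EC90 dose or 10-fold EC90 dose. Duration expressed as time to 50% recovery.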

[5] = Oral bioavailability in Beagle dog at 0.25 mg/kg by LC-MS/MS; assay type: ADME, organism-based, Canis lupus familiaris; settings: in vivo
Method in brief: (§2)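 Female beagle dogs (n = 2), fasted 18 h, crossover design. Oral 0.25 mg base/kg by gavage in DMSO-PEG 200-distilled water (5:30:65); iv 0.052 mg base/kg via cephalic vein in DMSO-PEG 200-saline (10:45:45). Jugular blood sampled 0.03 (iv only) to 8 h. Plasma assayed by LC–MS/MS; noncompartmental parameters.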

[6] = Cmax in Beagle dog at 0.25 mg/kg, po by LC-MS/MS; assay type: ADME, organism-based, Canis lupus familiaris; design: dose 0.25 mg/kg, route oral; settings: in vivo; method in brief: as §2
[7] = Half life in Beagle dog at 0.052 mg/kg, iv by LC-MS/MS; assay type: ADME, organism-based, Canis lupus familiaris; design: dose 0.052 mg/kg, route intravenous; settings: in vivo; method in brief: as §2
[8] = Volume of distribution at steady state in Beagle dog at 0.052 mg/kg, iv by LC-MS/MS; assay type: ADME, organism-based, Canis lupus familiaris; design: dose 0.052 mg/kg, route intravenous; settings: in vivo, read-out: Vdss; method in brief: as §2
[9] = Plasma clearance in Beagle dog at 0.052 mg/kg, iv by LC-MS/MS; assay type: ADME, organism-based, Canis lupus familiaris; design: dose 0.052 mg/kg, route intravenous; method in brief: as §2
[10] = Oral bioavailability in Han Wistar rat at 2.0 mg/kg by LC-MS/MS; assay type: ADME, organism-based; settings: in vivo
Method in brief: (§3)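 Male Han Wistar rats, fasted 18 h. Oral dose 2.0 mg base/kg by gavage in DMSO-PEG 200-distilled water (5:30:65); iv dose 0.25 mg base/kg via tail vein in DMSO-PEG 200-saline (10:45:45). Blood sampled 0.03 (iv only) to 8 h post dose, n = 2 animals/time-point. Plasma assayed by LC–MS/MS; parameters from noncompartmental analysis.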

[11] = Volume of distribution at steady state in Han Wistar rat at 0.25 mg/kg, iv by LC-MS/MS; assay type: ADME, organism-based; design: dose 0.25 mg/kg, route intravenous; settings: in vivo, read-out: Vdss; method in brief: as §3
[12] = Half life in Han Wistar rat at 0.25 mg/kg, iv by LC-MS/MS; assay type: ADME, organism-based; design: dose 0.25 mg/kg, route intravenous; settings: in vivo; method in brief: as §3
[13] = Plasma clearance in Han Wistar rat at 0.25 mg/kg, iv by LC-MS/MS; assay type: ADME, organism-based; design: dose 0.25 mg/kg, route intravenous; method in brief: as §3
[14] = target: Beta-2 adrenergic receptor (Cavia porcellus, UniProt Q8K4Z4); test: Agonist activity at adrenergic beta2 receptor in guinea pig trachea assessed as inhibition of electrically-stimulated contraction; assay type: functional
Liver microsomes [15] = test: Metabolic stability in human liver microsomes with 125 pmol/mL P450 assessed as compound turnover ratio at 5 uM after 30 mins by LC-MS method relative to verapamil; assay type: ADME, Microsome; settings: 0.5 h
Cavia porcellus [16] = test: Bronchodilatory activity against histamine-induced bronchospasm in guinea pig assessed as time taken for 50% recovery of bronchospasm at EC90 administered via nebulizer; assay type: functional; method in brief: as §1
Cavia porcellus [17] = test: Bronchodilatory activity against histamine-induced bronchospasm in guinea pig assessed as time taken for 50% recovery of bronchospasm at 10-fold EC90 administered via nebulizer; assay type: functional; method in brief: as §1
[18] = Stability of the compound in solid state at 4 degC after 18 days; assay type: physicochemical; settings: 432 h
Liver microsomes [19] = test: Metabolic stability of the compound in human liver microsomes assessed as formation of N-({[3-(4-{[6-({(2R)-2-Hydroxy-2-[4-hydroxy-3-(hydroxy methyl)phenyl]ethyl}amino) hexyl]oxy}butyl)phenyl]amino} carbonyl)glycine acetate; assay type: ADME, Microsome
Method in brief: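 Incubated at 25 µM with human liver microsomes (and hepatocytes). Samples mixed with equal volume acetonitrile, centrifuged; supernatant analysed by reverse-phase gradient LC with electrospray MS detection for metabolites.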

[20] = Stability of the compound in methanol assessed as formation of methyl ester of N-({[3-(4-{[6-({(2R)-2-Hydroxy-2-[4-hydroxy-3-(hydroxy methyl)phenyl]ethyl}amino) hexyl]oxy}butyl)phenyl]amino} carbonyl)glycine acetate

Sequence of Beta-3 adrenergic receptor (P13945 whole entry): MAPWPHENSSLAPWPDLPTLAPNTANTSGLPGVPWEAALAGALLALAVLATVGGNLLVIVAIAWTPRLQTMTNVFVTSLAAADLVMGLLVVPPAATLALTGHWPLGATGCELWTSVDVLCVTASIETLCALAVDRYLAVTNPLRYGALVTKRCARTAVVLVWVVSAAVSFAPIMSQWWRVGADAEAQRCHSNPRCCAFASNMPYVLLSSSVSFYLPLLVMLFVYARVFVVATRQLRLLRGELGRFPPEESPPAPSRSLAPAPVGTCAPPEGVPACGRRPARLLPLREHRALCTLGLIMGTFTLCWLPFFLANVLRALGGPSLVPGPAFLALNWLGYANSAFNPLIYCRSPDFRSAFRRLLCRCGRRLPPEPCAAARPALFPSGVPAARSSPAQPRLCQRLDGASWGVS
Sequence of Beta-1 adrenergic receptor (P08588 whole entry): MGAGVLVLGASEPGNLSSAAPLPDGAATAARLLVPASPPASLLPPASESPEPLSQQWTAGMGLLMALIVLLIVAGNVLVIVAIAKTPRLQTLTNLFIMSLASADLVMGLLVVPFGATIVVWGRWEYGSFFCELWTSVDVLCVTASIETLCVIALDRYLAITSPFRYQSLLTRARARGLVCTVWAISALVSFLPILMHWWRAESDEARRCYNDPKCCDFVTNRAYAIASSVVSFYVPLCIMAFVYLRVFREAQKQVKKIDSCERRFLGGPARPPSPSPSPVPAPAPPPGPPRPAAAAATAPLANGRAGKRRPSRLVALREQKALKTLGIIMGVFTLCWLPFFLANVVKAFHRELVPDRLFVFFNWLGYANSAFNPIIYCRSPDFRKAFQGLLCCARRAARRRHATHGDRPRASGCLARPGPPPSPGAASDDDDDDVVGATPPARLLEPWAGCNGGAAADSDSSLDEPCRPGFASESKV
Sequence of Beta-2 adrenergic receptor (Cavia porcellus, UniProt Q8K4Z4) (Q8K4Z4 whole entry): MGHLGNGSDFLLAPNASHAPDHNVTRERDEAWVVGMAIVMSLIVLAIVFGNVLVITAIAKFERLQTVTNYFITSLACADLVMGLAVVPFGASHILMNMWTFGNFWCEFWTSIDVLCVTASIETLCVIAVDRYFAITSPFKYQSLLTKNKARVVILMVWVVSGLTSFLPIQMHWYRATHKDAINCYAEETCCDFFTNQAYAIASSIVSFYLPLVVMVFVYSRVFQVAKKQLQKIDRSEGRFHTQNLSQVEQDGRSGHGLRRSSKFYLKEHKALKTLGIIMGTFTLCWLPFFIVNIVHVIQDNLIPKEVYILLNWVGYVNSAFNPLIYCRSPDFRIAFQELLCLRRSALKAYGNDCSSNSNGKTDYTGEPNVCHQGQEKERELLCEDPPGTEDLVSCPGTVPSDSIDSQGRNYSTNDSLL
Sequence of Beta-2 adrenergic receptor (Homo sapiens, UniProt P07550) (P07550 whole entry): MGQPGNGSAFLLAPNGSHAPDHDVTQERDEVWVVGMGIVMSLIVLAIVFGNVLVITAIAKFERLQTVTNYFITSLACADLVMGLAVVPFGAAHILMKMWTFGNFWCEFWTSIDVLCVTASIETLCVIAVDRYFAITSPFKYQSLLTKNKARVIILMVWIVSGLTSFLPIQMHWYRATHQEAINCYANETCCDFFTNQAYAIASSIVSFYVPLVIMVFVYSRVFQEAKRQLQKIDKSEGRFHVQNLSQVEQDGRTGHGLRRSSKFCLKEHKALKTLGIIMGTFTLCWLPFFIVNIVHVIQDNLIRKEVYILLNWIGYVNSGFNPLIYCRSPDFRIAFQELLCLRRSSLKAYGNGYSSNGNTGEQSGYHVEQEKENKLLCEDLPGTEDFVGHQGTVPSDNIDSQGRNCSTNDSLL

| Compound | EC50 [1] | EC50 [2] | EC50 [3] | EC50 [14] | Ratio (Liver microsomes [15]) | also measured |
| --- | --- | --- | --- | --- | --- | --- |
| O=c1ccn(-c2cccc(CCCCOCCCCCCNC[C@H](O)c3ccc(O)c(CO)c3)c2)c(=O)[nH]1 | 50.1 nM | 50.1 nM | 1.26 nM | – | – | – |
| CC(=O)O.O=C1CNC(=O)N1c1cccc(CCCCOCCCCCCNC[C@H](O)c2ccc(O)c(CO)c2)c1 | 100 nM | 79.4 nM | 0.631 nM | 0.794 nM | 0.86 | EC90 (Cavia porcellus [4]): 25000 nM; bioavailability [5]: 5%; Cmax [6]: 12 ng/mL; half-life [7]: 2 h; Vd [8]: 0.8 L/kg; clearance [9]: 13 mL/min/kg; bioavailability [10]: 2%; Vd [11]: 2 L/kg; half-life [12]: 0.3 h; clearance [13]: 120 mL/min/kg; Time (Cavia porcellus [16]): 12 h; Time (Cavia porcellus [17]): 18 h; Stability [18]: Unstable; Stability (Liver microsomes [19]): Unstable; Stability [20]: Unstable |
| CC(=O)O.O=C1CNC(=O)N1Cc1cccc(CCCCOCCCCCCNC[C@H](O)c2ccc(O)c(CO)c2)c1 | 39.8 nM | 126 nM | 1.26 nM | – | 1.62 | – |
| O=C1NC(=O)N(Cc2cccc(CCCCOCCCCCCNC[C@H](O)c3ccc(O)c(CO)c3)c2)C1=O | 25.1 nM | 50.1 nM | 0.794 nM | – | – | – |
| O=c1cc[nH]c(=O)n1-c1cccc(CCCCOCCCCCCNC[C@H](O)c2ccc(O)c(CO)c2)c1 [listing 1 of 2 here] | 398 nM | 251 nM | 0.794 nM | – | – | – |
| O=c1cc[nH]c(=O)n1-c1cccc(CCCCOCCCCCCNC[C@H](O)c2ccc(O)c(CO)c2)c1 [listing 2 of 2 here] | – | – | – | 0.2 nM | – | – |
| O=C(O)CNC(=O)Nc1cccc(CCCCOCCCCCCNC[C@H](O)c2ccc(O)c(CO)c2)c1 [listing 2 of 2 here] | – | – | – | 1 nM | – | – |
| OCc1cc(C(O)CNCCCCCCOCCCCc2ccccc2)ccc1O (stereo unspecified) [SALMETEROL] | – | – | – | 5.01 nM | – | EC90 (Cavia porcellus [4]): 50000 nM |

More lines, main results first:

| EC50 [1] | EC50 [2] | EC50 [3] | EC50 [14] | Ratio (Liver microsomes [15]) | Compound | also measured |
| --- | --- | --- | --- | --- | --- | --- |
| 31.6 nM | 79.4 nM | 2 nM | – | 0.3 | CC(=O)O.O=C1CNC(=O)N1c1ccc(CCCCOCCCCCCNC[C@H](O)c2ccc(O)c(CO)c2)cc1 | – |
| 200 nM | 200 nM | 2.51 nM | – | 0.46 | O=C1CNC(=O)N1c1ccccc1CCCCOCCCCCCNC[C@H](O)c1ccc(O)c(CO)c1 | – |
| 63.1 nM | 200 nM | 0.794 nM | – | 0.48 | CC(=O)O.CC1(C)NC(=O)N(c2cccc(CCCCOCCCCCCNC[C@H](O)c3ccc(O)c(CO)c3)c2)C1=O | – |
| 316 nM | 200 nM | 2.51 nM | 2.51 nM | 0.4 | CC(=O)O.O=C1CN(c2cccc(CCCCOCCCCCCNC[C@H](O)c3ccc(O)c(CO)c3)c2)C(=O)N1 | – |
| 63.1 nM | 79.4 nM | 0.631 nM | – | 0.75 | CC(=O)O.O=C1CN(Cc2cccc(CCCCOCCCCCCNC[C@H](O)c3ccc(O)c(CO)c3)c2)C(=O)N1 | – |
| 79.4 nM | 158 nM | 0.251 nM | – | 0.91 | CC(=O)O.NC(=O)CN1C(=O)CN(c2cccc(CCCCOCCCCCCNC[C@H](O)c3ccc(O)c(CO)c3)c2)C1=O | – |
| 100 nM | 126 nM | 1 nM | – | 0.55 | O=C(O)CNC(=O)Nc1cccc(CCCCOCCCCCCNC[C@H](O)c2ccc(O)c(CO)c2)c1 [listing 1 of 2 here] | – |
